In the library only some 0.3% were active in any assay of this set; here they are far more common.
BasE inh: BasE siderophore biosynthesis inhibition; purified BasE, fluorescence polarization binding displacement; inhibition, % (concentration not given with the values); actives 0.1% (n = 84,000); in the data active means inhibition above about 25%, passing the limit was not always enough
KSHV LANA nucl: inhibitors of KSHV LANA binding to nucleosomes | z-score (concentration not given with the values) | FITC-LANA1-23 / chicken nucleosome fluorescence polarization; hits give low values | actives 0.3% (n = 51,000);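 active means both repeat wells score below -2 in polarization z-score versus plate sample wells, excluding overly bright wells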
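Assay system: purified chicken nucleosomes with FITC-labelled LANA N-terminal peptide (1-23) / Probe or stimulus: 50 nM FITC-LANA1-23 probe / Compound dosing: pin-transferred compound, 100 nL / Times: compound with peptide–nucleosome mix 10–45 min at room temperature / Technique: fluorescence polarization, 480 nm excitation, 535 nm parallel and perpendicular emission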
Each line names hits and unclear results; the compound was inactive in the other large screens; ! = not active in a repeat.

Cc1ccc(N2C(=O)c3cccc4c(N5CCN(C)CC5)ccc(c34)C2=O)c2cccnc12	BasE inh 27, KSHV LANA nucl -2.8
CCN1C(=O)CC(NC2CCN(C(=O)c3cccs3)CC2)C1=O (stereo not drawn)	none
N#Cc1c(NCc2ccccc2)ncc2c1Nc1ccccc1C2	KSHV LANA nucl -3.3
O=C(O)c1cccn2nnnc12	KSHV LANA nucl -2.3
CC(C)CNS(=O)(=O)c1ccc2nc(NC(=O)c3ccccn3)sc2c1	none
Cc1cccc(N2C(=O)c3cccc4c(N5CCNCC5)ccc(c34)C2=O)c1	none
N#C/C(=C\c1ccc(-c2cc(C(F)(F)F)ccc2Cl)o1)C(=O)O	none (no result: KSHV LANA nucl)
C/C(=C\C(=O)c1cccnc1)Nc1ccccc1O	BasE inh 30
COC(=O)C1=C(N)Oc2cc(C)[nH]c(=O)c2C1c1ccccc1OC (stereo not drawn)	BasE inh 43
N#C/C(=C\c1ccco1)C(N)=S	none (no result: KSHV LANA nucl)
CCCn1c(SCC(=O)Nc2ccccc2C(F)(F)F)nnc1-c1ccoc1C	none
O=C(O)c1ccccc1O	none
COc1cc(C(=O)CSc2nccc(C)n2)cc(OC)c1OC	none (no result: KSHV LANA nucl)
CC(C)(C)NC(=O)NC(=O)Cn1c(NCCO)nc2ccccc21	none (no result: KSHV LANA nucl)
O=C(N/N=C1/CCS(=O)(=O)c2ccc(F)cc21)c1ccccn1	none (no result: KSHV LANA nucl)
OCCNCCSc1nnc(-c2ccccc2)n1-c1ccccc1	none (no result: KSHV LANA nucl)
Cc1cc2c(c(=O)[nH]1)C(c1ccncc1)C(C#N)=C(N)O2 (stereo not drawn)	none
N#C/C(=C\C=C\c1ccco1)C(N)=S	BasE inh 33
CC(=O)N1CC(C)Oc2ccc(S(=O)(=O)N(Cc3ccccc3)C(C)C)cc21 (stereo not drawn)	none
Cc1noc(C)c1CSCC(=O)Nc1nccs1	none (no result: KSHV LANA nucl)
Cc1csc(C(C#N)C(=O)CSc2nc3ccccc3n2-c2ccccc2)n1 (stereo not drawn)	BasE inh 35 (no result: KSHV LANA nucl)
Cc1cc(O)c(Cc2cc(Cl)c3cccnc3c2O)c(=O)o1	BasE inh 78 (no result: KSHV LANA nucl)
O=C(O)Cc1nonc1NCn1nnc2ccccc21	BasE inh 40
CC(C)CNC(=O)c1ccc(CN2CCOCC2)cc1	none
Cc1ccc(C)n1-c1cc(Cl)ccc1N1CCCCC1	none (no result: KSHV LANA nucl)
CC1=CC(C)=NC2Nc3c(C)cc(C)cc3C(=N)C12 (stereo not drawn)	KSHV LANA nucl -2.2
N#Cc1c(=O)n(O)c2ccccc2[n+]1[O-]	KSHV LANA nucl -13
COC(=O)c1ccc([C@@H]2Nc3c(C)cccc3[C@@H]3C=CC[C@@H]32)cc1	none (no result: KSHV LANA nucl)
CCNC(=S)N1CCN(S(=O)(=O)c2ccc(C)cc2)CC1	none (no result: KSHV LANA nucl)
CCCn1nc(C(=O)N(C)CCOc2ccccc2)c2ccccc2c1=O	none (no result: KSHV LANA nucl)
O=C(Nc1cccc(-c2nn[nH]n2)c1)c1cccc(C(F)(F)F)c1	none
O=C(O)c1ccc(C2SCCCS2)cc1	none (no result: KSHV LANA nucl)
N#C/C(=C/c1ccc(Sc2nc3ccccc3[nH]2)o1)C(=O)N1CCOCC1	none
O=C(/C(=C\c1ccc(F)cc1)n1ccccc1=O)N1CCCC1	none
CCn1cc2nc(SCC(=O)NCc3ccccc3)n(Cc3ccc(OC)cc3)c(=O)c2n1	none (no result: KSHV LANA nucl)
O=C1NC(=O)/C(=C\c2cn(Cc3ccccc3F)c3ccccc23)N1	none (no result: KSHV LANA nucl)
CCOC(=O)c1cnc(SCC(=O)Nn2c(C)nc3sc(C)cc3c2=O)nc1N	none
O=C(N/N=C1\CCS(=O)(=O)c2ccc(F)cc21)c1ccc(O)cc1	BasE inh 55 (no result: KSHV LANA nucl)
O=C(O)CC12CC3CC(C1)CC(CC(=O)O)(C3)C2	none (no result: KSHV LANA nucl)
COc1ccc(-c2cc(C(=O)N3CCOCC3)c3c(-c4ccc(Cl)cc4)[nH]nc3n2)cc1	none
Cc1ccnc(SCC(=O)c2cccs2)n1	BasE inh 61 (no result: KSHV LANA nucl)
CN1/C(=C\P(=O)(c2ccccc2)N2CCOCC2)C(C)(C)c2ccccc21 (stereo not drawn)	none (no result: KSHV LANA nucl)
COc1ccc(NC(=O)C(NC(=O)c2ccccc2)C(C)C)cn1 (stereo not drawn)	none (no result: KSHV LANA nucl)
Cc1ccccc1CNC(=O)C1CCN(C(=O)c2sccc2-n2cccc2)CC1	none
O=C1Nc2ccccc2SC1N1CCCCC1 (stereo not drawn)	none (no result: KSHV LANA nucl)
Cc1sc2c(c1C)CSCC2=O	none
Cc1cc2c(n1-c1ccc(C(=O)NCCc3cccs3)cc1)CCCC2	none
CC(C)c1c(Br)c(=O)oc2c3c4c(cc12)CCCN4CCC3	none (no result: KSHV LANA nucl)
O=C(Nc1ccc(N2CCOCC2)c2nonc12)c1cc(-c2cccnc2)nc2ccc(Cl)cc12	none
Cc1ccc(C)n1-c1cc(Cl)ccc1C(=O)O	BasE inh 85
OCCN(CCO)c1nc(N2CCCCC2)c2nc(N(CCO)CCO)nc(N3CCCCC3)c2n1	BasE inh 36!, KSHV LANA nucl -2.3!
CCNC(=S)N1CCN(S(=O)(=O)c2ccc(Cl)cc2)CC1	KSHV LANA nucl -2.2
Oc1ccc(C2SCCS2)cc1	BasE inh 53 (no result: KSHV LANA nucl)
O=C(O)c1cc(-c2ccc(O)c(O)c2)nc2n[nH]c(-c3ccc(F)cc3)c12	BasE inh 41
NC(=O)C1C2C=CC(C2)C1C(=O)O (stereo not drawn)	none (no result: KSHV LANA nucl)
O=c1oc2ccccc2c(O)c1Cc1cc(Cl)c2cccnc2c1O	none (no result: KSHV LANA nucl)
Cc1cc2c(n1-c1ccc(C(=O)O)cc1)CCCC2	BasE inh 31
CCC(C)c1ccc(O)c(NC(=O)c2cccnc2)c1 (stereo not drawn)	none (no result: KSHV LANA nucl)
Cc1csc(C(C#N)C(=O)CSc2cc(C)c3ccccc3n2)n1 (stereo not drawn)	none (no result: KSHV LANA nucl)
Cc1ccnc(SCC(=O)c2ccc(Br)cc2)n1	BasE inh 44
CSc1scc2c1C(=O)/C(=C/N(C)C)CC2	BasE inh 36
COc1ccc(CNC(=O)CN2CCC(=O)CC2)cc1	none (no result: KSHV LANA nucl)
NC(=S)Cc1nc2ccccc2s1	none (no result: KSHV LANA nucl)
O=C(NCC1CCCO1)C1c2ccccc2C(=O)N1CCc1ccccc1 (stereo not drawn)	none
CC(=O)Oc1ccc2c(oc(=O)c3ccccc32)c1C	none
C=CCn1c(=O)[nH]c2nc3cc(N=CN(C)C)ccc3nc2c1=O	KSHV LANA nucl -5.8
Cc1cc(C=C(C#N)C#N)c(C)n1-c1ccc(S(N)(=O)=O)cc1	none
C1CCCN(c2nc3nonc3nc2N2CCCCCC2)CC1	none
NC(=O)CC12CC3CC(C1)CC(CC(N)=O)(C3)C2	BasE inh 57
CC(C)c1nc(NCc2ccccc2)c(C#N)c2c1CCCC2	none
COc1ccc(C(=O)/C=C2/NCC(C)NC2=O)cc1 (stereo not drawn)	none
N#Cc1ccccc1Cn1cc(C=C2C(=O)NC(=O)NC2=O)c2ccccc21	KSHV LANA nucl -3.6
C=CCn1c(=O)[nH]c2nc3cc(NC(=O)CC)ccc3nc2c1=O	none
N#C/C(=C/c1ccc(-c2cc(C(=O)O)ccc2Cl)o1)C(=O)NCCc1c[nH]c2ccccc12	BasE inh 31
O=c1ccc2cc3c4c(c2o1)CCCN4CCC3	KSHV LANA nucl -5.2
O=C(Nc1nc(SCc2ccc(Cl)cc2)n[nH]1)C1=NN(C2CCS(=O)(=O)C2)C(=O)CC1 (stereo not drawn)	none (no result: KSHV LANA nucl)
Cc1cc(=O)[nH]c(SCC(=O)c2cccs2)n1	none (no result: KSHV LANA nucl)
Cn1c(O)c(N=O)c2ccccc21	none
O=c1c(-c2ccc(Oc3ccccc3)cc2)[n+]([O-])c2ccccc2n1O	none
c1ccc2c(c1)nnn2CNCn1nnc2ccccc21	none
CSc1scc2c1C(=O)CC(C)(C)C2	none (no result: KSHV LANA nucl)
O=C(O)C1Nc2c(I)cccc2C2C=CCC12 (stereo not drawn)	BasE inh 47
O=C(Nc1cccc(-c2nn[nH]n2)c1)c1ccc(Br)o1	KSHV LANA nucl -2.1
Cn1c(=O)c2c(SCC(=O)Nc3ccccc3C(F)(F)F)ccnc2n(C)c1=O	KSHV LANA nucl -2.1
Cn1c(-[n+]2ccccc2)c(/C=N/NC(N)=S)sc1=O	none
CCCc1c(C)c(C#N)c2[nH]c3ccccc3n2c1=O	none
Cc1nnc2c(Nc3ccccc3I)nc3nonc3n12	none

High-throughput results (PubChem BioAssay)
